Assay [1] has as its target Small conductance calcium-activated potassium channel (Rattus norvegicus, UniProt P70604+P70606+P70605). The assay can be described thus: The SKCa-blocking action was assessed by its ability to inhibit the after hyperpolarization (AHP) in cultured rat sympathetic neurones. In kind it is functional, cell-based. The settings on record: sympathetic neuron. The method, boiled down:
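SKCa block was read as inhibition of the after-hyperpolarization following action potentials in cultured rat sympathetic neurones. Each compound was tested at two to four concentrations on at least three cells, and IC50 was taken for 50% AHP inhibition. Concentrations above 10–30 μM were generally avoided. Dequalinium was included as reference in each series.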

Assay [2] in a line: Equieffective molar ratio(EMR) to that of the dequalinium, causing 50% inhibition of AHP(action potential). In kind it is functional. In short, it runs like this:
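AHP inhibition in cultured rat sympathetic neurones. Each compound was tested at two to four concentrations on at least three cells, with dequalinium run as reference in the same series (one to three compounds per series). EMR is the ratio of test compound to dequalinium concentration giving 50% AHP inhibition within the same experiment. Test concentrations above 10–30 μM were generally avoided.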

The values below come from ChEMBL document CHEMBL1128540, “Synthesis and quantitative structure-activity relationships of dequalinium analogues as K+ channel blockers: investigation into the role of the substituent at position 4 of the quinoline ring” (J Med Chem, 1995).

As to `COc1cc(OC)c(CNc2cc[n+](CCCCCCCCCC[n+]3ccc(NCc4c(OC)cc(OC)cc4OC)c4ccccc43)c3ccccc23)c(OC)c1`, the IC50 in assay [1] was determined as 600 nM. Besides, the EMR in assay [2] turned out to be 1.

Consider `CC(=O)O[C@H]1C[C@@H]2CC[C@@H]3[C@H](CC[C@@]4(C)[C@H]3C[C@H]([N+]3(C)CCCCC3)[C@@H]4OC(C)=O)[C@@]2(C)C[C@@H]1[N+]1(C)CCCCC1.[Br-].[Br-]` [PANCURONIUM BROMIDE], for which the IC50 in assay [1] is 6800 nM.

On to `COc1cc2c3cc1Oc1cc(ccc1O)C[C@@H]1c4c(cc(OC)c(O)c4Oc4ccc(cc4)C[C@@H]3N(C)CC2)CC[N+]1(C)C.[Cl-]`, for which, in assay [1], the IC50 came to 7500 nM.

Take `Nc1ccc2c(NCc3ccccc3)cc[n+](CCCCCCCCCC[n+]3ccc(NCc4ccccc4)c4ccc(N)cc43)c2c1`: in assay [1], the IC50 was 500 nM. Also, in assay [2], the EMR was 0.9.

`c1ccc(Nc2cc[n+](CCCCCCCCCC[n+]3ccc(Nc4ccccc4)c4ccccc43)c3ccccc23)cc1`: in assay [1], the IC50 came to 2400 nM. Also, the EMR in assay [2] worked out at 3.4.

As for `c1ccc(Oc2cc[n+](CCCCCCCCCC[n+]3ccc(Oc4ccccc4)c4ccccc43)c3ccccc23)cc1`, the IC50 in assay [1] stood at 2700 nM. Further, in assay [2], the EMR was 6.5.

In the case of `c1ccc(CNc2cc[n+](CCCCCCCCCC[n+]3ccc(NCc4ccccc4)c4ccccc43)c3ccccc23)cc1`, the IC50 in assay [1] is 520 nM. Further, the EMR in assay [2] amounted to 0.7.

In the case of `CN(C)c1cc[n+](CCCCCCCCCC[n+]2ccc(N(C)C)c3ccccc32)c2ccccc12`, the IC50 in assay [1] was 1400 nM. Moreover, in assay [2], the EMR came out at 1.4.

On to `Nc1cc[n+](CCCCCCCCCC[n+]2ccc(N)c3ccccc32)c2ccccc12`, for which the IC50 in assay [1] was determined as 1400 nM. In addition, the EMR in assay [2] was found to be 1.3.

In the case of `c1ccc2c(c1)ccc[n+]2CCCCCCCCCC[n+]1cccc2ccccc21`, in assay [1], the IC50 amounted to 21000 nM. In addition, the EMR in assay [2] is 15.

In the case of `[O-]c1cc[n+](CCCCCCCCCC[n+]2ccc([O-])c3ccccc32)c2ccccc12`, in assay [1], the IC50 was > 10000 nM. Also, the EMR in assay [2] was > 10.

As to `Cc1cc(N)c2ccccc2[n+]1CCCCCCCCCC[n+]1c(C)cc(N)c2ccccc21.[Cl-].[Cl-]` [DEQUALINIUM CHLORIDE], the IC50 in assay [1] was determined as 740 nM. Moreover, the EMR in assay [2] was 1.

Take `Nc1c2c([n+](CCCCCCCCCC[n+]3c4c(c(N)c5ccccc53)CCCC4)c3ccccc13)CCCC2`: in assay [1], the IC50 was found to be 1000 nM. Besides, the EMR in assay [2] stood at 0.9.

`CN(c1ccccc1)c1cc[n+](CCCCCCCCCC[n+]2ccc(N(C)c3ccccc3)c3ccccc32)c2ccccc12`: the IC50 in assay [1] was 1400 nM. For the same compound, the EMR in assay [2] turned out to be 1.7.

`Cc1cc[n+](CCCCCCCCCC[n+]2ccc(C)c3ccccc32)c2ccccc12`: in assay [1], the 50% inhibitory concentration (IC50) turned out to be 14500 nM. Besides, in assay [2], the EMR was 26.

`CC(=O)Nc1cc[n+](CCCCCCCCCC[n+]2ccc(NC(C)=O)c3ccccc32)c2ccccc12`: in assay [1], the IC50 came to 4500 nM. Moreover, the EMR in assay [2] came out at 5.5.
